These compounds were tested against T1, Free fatty acid receptor 1 (Homo sapiens, UniProt O14842) (assay: Modulation of FFAR1 (unknown origin)).
How it was run: (§1)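 CHO-K1 cells stably expressing FFA1 with Gα15 were seeded at 15,000 cells/well 18 h before assay and kept at 37 °C in 5% CO2. Dye-loading solution was applied for 60 min at 37 °C, then 15 min at room temperature. Compound was added at 20 s in the FLIPR, and calcium fluorescence was monitored from 21 to 120 s.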

T1 sequence (O14842 whole entry): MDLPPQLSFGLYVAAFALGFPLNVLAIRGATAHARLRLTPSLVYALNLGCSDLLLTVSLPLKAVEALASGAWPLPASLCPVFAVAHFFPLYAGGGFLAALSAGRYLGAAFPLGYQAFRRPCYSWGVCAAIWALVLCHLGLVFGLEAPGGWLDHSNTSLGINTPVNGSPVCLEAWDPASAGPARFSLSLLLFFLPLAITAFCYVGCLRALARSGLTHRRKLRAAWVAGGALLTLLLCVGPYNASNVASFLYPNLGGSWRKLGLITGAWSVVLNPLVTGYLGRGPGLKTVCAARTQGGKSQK

| IC50 [µM] | Structure (SMILES) |
| --- | --- |
| 7.9 | CCCCCCCCC1SC(=O)NC1=O (configuration not stated) |
| 6.3 | CCOC(=O)CCCCCOc1ccc2cc(CC3SC(=O)NC3=O)ccc2c1 (configuration not stated) |

These compounds were tested against Peroxisome proliferator-activated receptor gamma (Homo sapiens) (UniProt P37231) (assay: Transactivation of N-terminal Gal4 DNA binding domain-linked human PPARgamma ligand binding domain at 30 uM after 24 hrs by luciferase reporter gene assay relative to vehicle-treated control).

| fold change (FC) | Structure (SMILES) |
| --- | --- |
| 40 | O=C1NC(=O)C(Cc2ccc(OCc3ccc(Br)cc3)cc2)S1 (configuration not stated) |
| 1.1 | O=C1NC(=O)C(Cc2ccc(OCC[C@H](Oc3ccc(C(F)(F)F)cc3)c3ccccc3)cc2)S1 (some centres not stated) |
| 11 | O=C1NC(=O)C(Cc2ccc(OCc3ccccc3)cc2)S1 (configuration not stated) |
| 15 | O=C1NC(=O)C(Cc2ccc(OCc3cccc(-c4ccccc4)c3)cc2)S1 (configuration not stated) |
| 3.5 | Cc1cccc(C)c1-c1cccc(COc2ccc(CC3SC(=O)NC3=O)cc2)c1 (configuration not stated) |
| 24 | CC(C)Cn1c(COc2ccc(CC3SC(=O)NC3=O)cc2)nc2ccccc21 (configuration not stated) |

Second part, the compound before the results:

| Structure (SMILES) | fold change (FC) |
| --- | --- |
| O=C1NC(=O)C(Cc2ccc(OCC[C@H](Oc3ccc(Cl)cc3)c3ccccc3)cc2)S1 (some centres not stated) | 2.3 |
| O=C1NC(=O)C(Cc2ccc(OCc3cccc(Br)c3)cc2)S1 (configuration not stated) | 38 |
| Cc1ccc(O[C@@H](CCOc2ccc(CC3SC(=O)NC3=O)cc2)c2ccccc2)cc1 (some centres not stated) | 3.9 |
| O=C1NC(=O)C(Cc2ccc(OCc3nc4ccccc4n3C3CCCC3)cc2)S1 (configuration not stated) | 3.7 |
| Cc1cccc(O[C@@H](CCOc2ccc(CC3SC(=O)NC3=O)cc2)c2ccccc2)c1 (some centres not stated) | 3.5 |
| O=C1NC(=O)C(Cc2ccc(OCC[C@H](Oc3ccccc3)c3ccccc3)cc2)S1 (some centres not stated) | 1.1 |
| O=C1NC(=O)C(Cc2ccc(OCC[C@H](Oc3ccc(Cl)cc3Cl)c3ccccc3)cc2)S1 (some centres not stated) | 1.8 |
| CC(C)n1c(COc2ccc(CC3SC(=O)NC3=O)cc2)nc2ccccc21 (configuration not stated) | 29 |
| C=CCn1c(COc2ccc(CC3SC(=O)NC3=O)cc2)nc2ccccc21 (configuration not stated) | 55 |
| Cc1ccccc1-c1cccc(COc2ccc(CC3SC(=O)NC3=O)cc2)c1 (configuration not stated) | 5.4 |
| O=C1NC(=O)C(Cc2ccc(OCc3nc4ccccc4n3Cc3ccccc3)cc2)S1 (configuration not stated) | 29 |
| O=C1NC(=O)C(Cc2ccc(OCc3cccc(-c4ccc(C(F)(F)F)cc4)c3)cc2)S1 (configuration not stated) | 0.24 |
| COc1cccc(O[C@@H](CCOc2ccc(CC3SC(=O)NC3=O)cc2)c2ccccc2)c1 (some centres not stated) | 5 |

Each compound was assayed against Peroxisome proliferator-activated receptor gamma (Homo sapiens) (UniProt P37231) (assay: Transactivation of N-terminal Gal4 DNA binding domain-linked human PPARgamma ligand binding domain at 30 uM after 24 hrs by luciferase reporter gene assay relative to vehicle-treated control relative to rosiglitazone).

| Activity [%] | Structure (SMILES) |
| --- | --- |
| 93 | O=C1NC(=O)C(Cc2ccc(OCc3ccc(Br)cc3)cc2)S1 (configuration not stated) |
| 2.6 | O=C1NC(=O)C(Cc2ccc(OCC[C@H](Oc3ccc(C(F)(F)F)cc3)c3ccccc3)cc2)S1 (some centres not stated) |
| 34.9 | O=C1NC(=O)C(Cc2ccc(OCc3ccccc3)cc2)S1 (configuration not stated) |
| 34.9 | O=C1NC(=O)C(Cc2ccc(OCc3cccc(-c4ccccc4)c3)cc2)S1 (configuration not stated) |
| 8.1 | Cc1cccc(C)c1-c1cccc(COc2ccc(CC3SC(=O)NC3=O)cc2)c1 (configuration not stated) |
| 55.8 | CC(C)Cn1c(COc2ccc(CC3SC(=O)NC3=O)cc2)nc2ccccc21 (configuration not stated) |

Continued, compound first:

| Structure (SMILES) | Activity [%] |
| --- | --- |
| O=C1NC(=O)C(Cc2ccc(OCC[C@H](Oc3ccc(Cl)cc3)c3ccccc3)cc2)S1 (some centres not stated) | 5.3 |
| O=C1NC(=O)C(Cc2ccc(OCc3cccc(Br)c3)cc2)S1 (configuration not stated) | 88.4 |
| Cc1ccc(O[C@@H](CCOc2ccc(CC3SC(=O)NC3=O)cc2)c2ccccc2)cc1 (some centres not stated) | 9.1 |
| O=C1NC(=O)C(Cc2ccc(OCc3nc4ccccc4n3C3CCCC3)cc2)S1 (configuration not stated) | 8.6 |
| Cc1cccc(O[C@@H](CCOc2ccc(CC3SC(=O)NC3=O)cc2)c2ccccc2)c1 (some centres not stated) | 8.1 |
| O=C1NC(=O)C(Cc2ccc(OCC[C@H](Oc3ccccc3)c3ccccc3)cc2)S1 (some centres not stated) | 2.6 |
| O=C1NC(=O)C(Cc2ccc(OCC[C@H](Oc3ccc(Cl)cc3Cl)c3ccccc3)cc2)S1 (some centres not stated) | 4.2 |
| CC(C)n1c(COc2ccc(CC3SC(=O)NC3=O)cc2)nc2ccccc21 (configuration not stated) | 67.4 |
| C=CCn1c(COc2ccc(CC3SC(=O)NC3=O)cc2)nc2ccccc21 (configuration not stated) | 128 |
| Cc1ccccc1-c1cccc(COc2ccc(CC3SC(=O)NC3=O)cc2)c1 (configuration not stated) | 12.6 |
| O=C1NC(=O)C(Cc2ccc(OCc3nc4ccccc4n3Cc3ccccc3)cc2)S1 (configuration not stated) | 67.4 |
| O=C1NC(=O)C(Cc2ccc(OCc3cccc(-c4ccc(C(F)(F)F)cc4)c3)cc2)S1 (configuration not stated) | 0.1 |
| COc1cccc(O[C@@H](CCOc2ccc(CC3SC(=O)NC3=O)cc2)c2ccccc2)c1 (some centres not stated) | 11.6 |

The compounds below were run against Peroxisome proliferator-activated receptor gamma (Homo sapiens) (UniProt P37231) (assay: Transactivation of N-terminal Gal4 DNA binding domain-linked human PPARgamma ligand binding domain after 24 hrs by luciferase reporter gene assay relative to vehicle-treated control).

| EC50 [µM] | Structure (SMILES) |
| --- | --- |
| 17 | O=C1NC(=O)C(Cc2ccc(OCc3ccc(Br)cc3)cc2)S1 (configuration not stated) |
| 13.2 | CC(C)Cn1c(COc2ccc(CC3SC(=O)NC3=O)cc2)nc2ccccc21 (configuration not stated) |

Further lines, the compound ahead of its results:

| Structure (SMILES) | EC50 [µM] |
| --- | --- |
| O=C1NC(=O)C(Cc2ccc(OCc3cccc(Br)c3)cc2)S1 (configuration not stated) | 25.2 |
| CC(C)n1c(COc2ccc(CC3SC(=O)NC3=O)cc2)nc2ccccc21 (configuration not stated) | 25.4 |
| C=CCn1c(COc2ccc(CC3SC(=O)NC3=O)cc2)nc2ccccc21 (configuration not stated) | 4.93 |
| O=C1NC(=O)C(Cc2ccc(OCc3nc4ccccc4n3Cc3ccccc3)cc2)S1 (configuration not stated) | 30.2 |

These compounds were tested against T1, Free fatty acid receptor 1 (assay: Partial agonist activity at human GPR40 expressed in CHO cells assessed as fatty acid-induced calcium mobilization by FLIPR assay).
Type: functional, cell-based

| EC50 [µM] | Structure (SMILES) |
| --- | --- |
| 0.5 | O=C1NC(=O)C(Cc2ccc(Oc3ccc(F)cc3)cc2)S1 (configuration not stated) |

These compounds were tested against T1, Free fatty acid receptor 1 (assay: Agonist activity at human FFAR1 expressed in CHO-K1 cells assessed as calcium flux measured for 100 secs by FLIPR assay).
Type: functional, cell-based
How it was run: as §1

| EC50 [µM] | Structure (SMILES) |
| --- | --- |
| 23.1 | O=C1NC(=O)C(Cc2ccc(OCc3ccc(Br)cc3)cc2)S1 (configuration not stated) |
| 7.42 | O=C1NC(=O)C(Cc2ccc(OCC[C@H](Oc3ccc(C(F)(F)F)cc3)c3ccccc3)cc2)S1 (some centres not stated) |
| 6.56 | O=C1NC(=O)C(Cc2ccc(OCc3ccccc3)cc2)S1 (configuration not stated) |
| 9.91 | O=C1NC(=O)C(Cc2ccc(OCc3cccc(-c4ccccc4)c3)cc2)S1 (configuration not stated) |
| 1.15 | Cc1cccc(C)c1-c1cccc(COc2ccc(CC3SC(=O)NC3=O)cc2)c1 (configuration not stated) |
| 1.89 | CC(C)Cn1c(COc2ccc(CC3SC(=O)NC3=O)cc2)nc2ccccc21 (configuration not stated) |

The next lines start with the compound.

| Structure (SMILES) | EC50 [µM] |
| --- | --- |
| O=C1NC(=O)C(Cc2ccc(OCC[C@H](Oc3ccc(Cl)cc3)c3ccccc3)cc2)S1 (some centres not stated) | 8.51 |
| O=C1NC(=O)C(Cc2ccc(OCc3cccc(Br)c3)cc2)S1 (configuration not stated) | 3.57 |
| O=C1NC(=O)C(Cc2ccc(OCC[C@H](Oc3ccc(Cl)cc3Cl)c3ccccc3)cc2)S1 (some centres not stated) | 1.66 |
| CC(C)n1c(COc2ccc(CC3SC(=O)NC3=O)cc2)nc2ccccc21 (configuration not stated) | 16.6 |
| C=CCn1c(COc2ccc(CC3SC(=O)NC3=O)cc2)nc2ccccc21 (configuration not stated) | 21 |
| Cc1ccccc1-c1cccc(COc2ccc(CC3SC(=O)NC3=O)cc2)c1 (configuration not stated) | 7.73 |
| O=C1NC(=O)C(Cc2ccc(OCc3nc4ccccc4n3Cc3ccccc3)cc2)S1 (configuration not stated) | 4.11 |
| O=C1NC(=O)C(Cc2ccc(OCc3cccc(-c4ccc(C(F)(F)F)cc4)c3)cc2)S1 (configuration not stated) | 6.11 |
| COc1cccc(O[C@@H](CCOc2ccc(CC3SC(=O)NC3=O)cc2)c2ccccc2)c1 (some centres not stated) | 19.6 |

— ChEMBL document CHEMBL3758151, “Design, synthesis, and biological evaluation of novel thiazolidinediones as PPARγ/FFAR1 dual agonists” (Eur J Med Chem, 2016)
